Molecules are shown by their SMILES.

The nature of this data set: Toxicity liver stage against HepG2, at 10uM. As to conditions: human, HepG2-A16-CD81EGFP cells; read-out: INHIBITION
Format: cell-based. Details: test concentration 10 uM, cell line HepG2-A16-CD81EGFP. A digest of the protocol: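 Uninfected HepG2-A16-CD81EGFP cells, 3 × 10^3 per well, 1536-well, plated on prespotted compound at 10 μM final, parasite-free screening media added to match infected plates; puromycin 10 μM positive, DMSO 0.5% negative; run in parallel with 48 h PbLuc assay at 37 °C, 5% CO2; viability by CellTiter-Glo luminescence, normalized to controls.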
Take `CCSc1nc2ccccc2c(=O)n1OCC(=O)OC`: the cytotoxicity at 10 µM is -5.49%.
With `O=C1CN(c2ccc(CNC(=O)Nc3nnc(C4CC4)s3)cc2)CCN1`, the cytotoxicity at 10 µM is -3.73%.
Take `Cc1cc(S(=O)(=O)N(CC(N)=O)CC(C)C)ccc1Br`: the cytotoxicity at 10 µM is -10.1%.
The result for `OC(c1ccccc1)C1CCN(Cc2csc(-c3ncccn3)n2)CC1` (configuration not stated) reads -3.87%.
With `CC(C)(C)C(CCO)NC(=O)Nc1ccncc1` (configuration not stated), the cytotoxicity at 10 µM was -3.28%.
In the case of `CN1CCC(N[C@@H]2CO[C@H](CNC(=O)Nc3ccccc3)[C@H]2O)CC1` it was 6.31%.
`COc1ccc(CC(=O)N2CC(=O)NCC(C)(C)C2)cc1`: the cytotoxicity at 10 µM was -0.634%.
The result for `O=C(Nc1cccc(C(F)(F)F)c1)N1CCN(CCn2ccnc2)CC1` reads -25.3%; that for `CS(=O)(=O)N1CCN(C(=O)C2CSCCC(=O)N2)CC1` (configuration not stated), 0.565%; that for `O=C(c1ccc2[nH]ccc2c1)N1CCCSCC1CN1CCCC1` (configuration not stated), 9.4%.
Turning to `Cc1cncc(Oc2ccc(CN)cc2)n1`, the cytotoxicity at 10 µM was 9.81%.
Regarding `CCc1cnc(N2CCC3(CCN(Cc4cccc(C)c4)C3=O)C2)nc1` (configuration not stated), the cytotoxicity at 10 µM is -0.891%.
As to `CCCS(=O)(=O)N1CCOC2(COCCN(C(C)=O)C2)C1` (configuration not stated), the cytotoxicity at 10 µM stood at 19.9%.
The result for `O=C([C@H]1COC[C@H]2CN(CC3CC3)C[C@H]21)N1CCOCC1` reads 11.8%.
In the case of `CO[C@@H]1CCN(c2ncc(F)cn2)[C@@H]2CN(CC3CC3)C[C@@H]21`, the cytotoxicity at 10 µM was found to be 12.3%.
For the compound `Cc1ccsc1C(=O)N1CCCn2nnc(Cn3cccn3)c2C1`, the cytotoxicity at 10 µM turned out to be 7.37%.
In the case of `CC(C)Nc1ncnc2c1CCN(c1cc(C(F)(F)F)ncn1)CC2` it was 6.07%; in that of `O=C(NCc1cccnc1)C1=NOC2(CCCN(CCO)C2)C1` (configuration not stated), 5.66%; in that of `COc1cc(C2SCC(=O)Nc3n[nH]cc32)cc(OC)c1O` (configuration not stated), 7.85%.
The result for `CCn1nc(C)c2c1cnn2CCNS(=O)(=O)c1cccs1` reads 4.51%; that for `Clc1cccc(Cl)c1CNCCOc1ccccn1`, -13.2%.
With `O=C(NCC(F)F)c1cc(-c2ccccc2)nc2ncnn12`, the cytotoxicity at 10 µM is -3.37%.
The result for `CCOC(=O)C1=NOC(Cc2cc(OC)c3c(c2)OCO3)C1` (configuration not stated) reads 9.98%; that for `Cc1cccc(NC(=O)c2cccc(OCc3nnnn3C)c2)n1`, 3%.
Take `CN[C@@H]1CCC[C@@H](Oc2ccccc2Oc2ccc(C)cc2)[C@@H]1O`: the cytotoxicity at 10 µM is -14.2%.
Turning to `CN(C(=O)c1cn(C)cn1)[C@@H]1CCC[C@@H](Oc2ccccc2)[C@@H]1O`, the cytotoxicity at 10 µM worked out at 23%.
The result for `NCCn1nc(C2CCN(Cc3ccccc3)C2)c2nccnc21` (configuration not stated) reads 0.975%; that for `COCCCc1nc(-c2ccc(S(=O)(=O)N3CCCC3)cc2)cs1`, -46.3%; that for `COc1cc(Br)cc(CNC2CCCNC2=O)c1O` (configuration not stated), 2.37%.
In the case of `CC(O)CN(Cc1cccc(C(=O)N(C)C)c1)c1ccccc1` (configuration not stated) it was 2.45%.
The result for `CN(Cc1cscn1)C(=O)C(c1ccccc1)N1CCSCC1` (configuration not stated) reads 9.26%; that for `Cc1n[nH]cc1CNC(=O)Nc1cccc(OCC(F)(F)F)c1`, 8.64%; that for `Cc1ncc(S(=O)(=O)N(CC(C)C)c2cccc(O)c2)s1`, -41.2%.
With `CC(=O)N1CCC(NC(=O)c2cc(Cl)ccc2O)CC1`, the cytotoxicity at 10 µM worked out at 0.0966%.
In the case of `CCS(=O)(=O)c1ccc(N2CCC(NC(=O)CC3CCCC3)CC2)cc1` it was 22.7%.
As for `CC(C)(C)n1ncc2c1CCCC2NCc1ccc2c(c1)CCO2` (configuration not stated), the cytotoxicity at 10 µM is 2.55%.
The result for `CNc1cc(N2CCCC2CNCc2ccco2)ncn1` (configuration not stated) reads -10.4%; that for `Cc1noc(CS(=O)(=O)C/C=C/c2ccccc2)n1`, -10.9%; that for `CCSCc1cccc(NC(=O)N(C)Cc2ncnn2C)c1`, -0.477%.
In the case of `CCOc1ccccc1Oc1ccc(CN)cn1` it was 6.03%; in that of `Cc1cnc(CCN(C)C(=O)c2ccc(O)nc2C)s1`, -1.56%.
Turning to `CCOc1ccc(CSC(C)c2nc(C)no2)nc1` (configuration not stated), the cytotoxicity at 10 µM was -9.32%.
The result for `CCC1CN(C)c2ccccc2CN1C(=O)Nc1cccc(F)c1` (configuration not stated) reads 5.9%; that for `CCOCCNC(=O)C(CCSC)NC(=O)c1ccc2ccccc2n1` (configuration not stated), -9.95%; that for `Cc1cc(NC(N)=O)ccc1C(=O)N(C)C`, 12.2%.
`CC(O)CN1CCN(Cc2csc(-c3ncccn3)n2)CC1` (configuration not stated): the cytotoxicity at 10 µM turned out to be 5.4%.
The result for `Cc1nc(CN2CCC23CCN(C(=O)c2ccco2)CC3)cs1` reads -98.9%; that for `CC(=O)NCC(=O)N1Cc2cnc(CC(C)C)nc2C1`, -6.12%.
Regarding `O=C(Nc1ccccc1)c1cccc(S(=O)(=O)NC[C@@H]2C[C@H](F)CN2)c1`, the cytotoxicity at 10 µM was 2.83%.
As for `Cn1ccnc1C1CCN(S(=O)(=O)c2ccc3oc(=O)[nH]c3c2)CC1`, the cytotoxicity at 10 µM turned out to be 1.93%.
The result for `O=C(CCN1CCCC(CC2CC2)(C(=O)O)C1)NC1CCCC1` (configuration not stated) reads 18.7%; that for `CSc1cccc(CN(C)C(=O)c2cccc(C3CCCNC3)c2)c1` (configuration not stated), -1.08%.
The result for `CC(C)C[C@H](Nc1nc(C2CCCC2)nc2c1cnn2C)C(N)=O` reads -42.3%.
In the case of `CCc1nnc(NC(=O)CCN2CC=C(c3cnn(C)c3)CC2)s1` it was 2.66%; in that of `Cc1cccc2c(=O)c(C(=O)N3CCCC4(CN(C)C(=O)O4)C3)c[nH]c12` (configuration not stated), 10.5%; in that of `CCC(C)Oc1ccc(CNCCNC(C)=O)cc1Cl` (configuration not stated), 1.12%.
Consider `CCc1ncc(C(=O)N(C)Cc2cc(-c3ccncc3)no2)cn1`, for which the cytotoxicity at 10 µM was -13.2%.
The result for `Cc1ccc(CN(CCN(C)C)C(=O)Nc2ccc(C)c(C#N)c2)s1` reads 5.57%; that for `Cc1nccn1CCCN1CCC(c2nccn2CC2CCC2)CC1`, -20.8%.
Turning to `NC(=O)CCn1cc(CNCc2csc(N)n2)c2ccccc21`, the cytotoxicity at 10 µM was 6.7%.
In the case of `Cc1ccccc1N1CCCN(C(=O)CC2CN(C(C)C)CCO2)CC1` (configuration not stated) it was -3.11%; in that of `COc1ccc(C)cc1NC(=O)c1coc(C)n1`, -7.66%.
Regarding `Cc1cc(C(=O)NC(C)c2nnn[nH]2)c2cccc(C)c2n1` (configuration not stated), the cytotoxicity at 10 µM is -16.4%.
The result for `Cc1ccccc1[C@@H]1CN(Cc2ccc(C(F)(F)F)nc2)C[C@H]1C(=O)O` reads 5.33%; that for `CC(=O)Nc1ccc(Cl)c(C(=O)N(C)C(C)c2nccs2)c1` (configuration not stated), -42.8%; that for `c1ccc(CCN2CCN(c3ccc4nncn4n3)CC2)cc1`, -11.7%.
In the case of `CCc1nc(C2CCCN2Cc2cc(C)nc3ccccc23)no1` (configuration not stated) it was 86%; in that of `CCc1nc(C2CCCN(C(=O)c3ccccc3F)C2)no1` (configuration not stated), 2.64%.
The result for `CCOCCN1CCC(C(=O)c2cc(F)ccc2F)CC1` reads -7.33%.
As for `Cn1cc(NS(=O)(=O)c2ccc(C(F)(F)F)cc2)ccc1=O`, the cytotoxicity at 10 µM stood at 6.08%.
In the case of `CCn1cc(NC(=O)NCC(O)COc2ccccc2)cn1` (configuration not stated), the cytotoxicity at 10 µM is -8.6%.
The result for `CCn1nc2c(cc1=O)CN(Cc1nc(-c3cccs3)no1)CC2` reads -8.99%.
As for `NC(=O)C1CCCN(c2ccc(CNC(=O)c3cnsn3)cc2)C1` (configuration not stated), the cytotoxicity at 10 µM was 2.25%.
On to `c1cc(CNCC2CNc3ccnn3C2)cc(OC2CCCC2)n1` (configuration not stated), for which the cytotoxicity at 10 µM was -3.02%.
In the case of `CCN1CCN(CCNC(=O)c2ccn(-c3ccc(F)cc3)n2)CC1` it was -26.2%; in that of `Cc1nc(C)n(C2CCCN(C(=O)c3cscn3)C2)n1` (configuration not stated), -8.78%.
For the compound `O=C(CCc1ccc(Cl)s1)N1CCC(N2CCNC2=O)CC1`, the cytotoxicity at 10 µM was determined as 2.6%.
In the case of `Cc1nc(CN(C)CC2CCCN2c2cccnn2)nc2ccccc12` (configuration not stated) it was -6.31%.
The result for `CCCNC(=O)CNc1cc(C#N)ccc1OCC` reads -11.6%; that for `Cc1nc(C)n(CC2CCCN2Cc2nc(N)c3ccccc3n2)n1` (configuration not stated), -0.192%.
In the case of `Cc1nc(C)n(CC2CCCN(Cc3nc(C4CC4)no3)C2)n1` (configuration not stated) it was -7.76%.
Turning to `Cn1ccnc1CN1CCCCC1Cn1cccn1` (configuration not stated), the cytotoxicity at 10 µM is 5.94%.
In the case of `Cc1nc(CN2CCCN(C(=O)c3ccccn3)CC2)oc1C` it was 0.289%; in that of `CC(c1nc(C2CC2)no1)N1CCN(Cc2cccc(C#N)c2)CC1` (configuration not stated), 3.92%.
`COc1ccc(CN(C)[C@@H]2COC[C@H]2c2ccc(F)cc2)c(OC)c1`: the cytotoxicity at 10 µM was 8.54%.
For the compound `CC(C)NC(=O)[C@@]12CCO[C@@H]1CCN(Cc1ccco1)C2`, the cytotoxicity at 10 µM was -3.31%.
With `CC(C)NC(=O)N1CCC2(CCC(=O)N2CCN(C)C)CC1`, the cytotoxicity at 10 µM is -7.13%.
With `O=C(NCc1cn2c(n1)CN(CC1CCOCC1)CC2)C1CCC1`, the cytotoxicity at 10 µM was -12.1%.
Consider `Cc1ccc(CNC2CCCc3c2cnn3Cc2ccccc2)s1` (configuration not stated), for which the cytotoxicity at 10 µM worked out at 0.338%.
In the case of `Cc1nc(N2CCOCC2)nc2c1CCN(Cc1ccsc1)CC2` it was -130%.
Turning to `O=C(NCCc1ccccn1)[C@@H]1CC[C@@H]2[C@@H](CCN2Cc2ccoc2)O1`, the cytotoxicity at 10 µM was found to be 8.21%.
The result for `Cc1ccc(CNC2CC3(CCN(CCO)CC3)c3ccccc32)s1` (configuration not stated) reads -108%; that for `O=C(c1ccccc1)N1CCC2(CC1)CNc1c(F)cccc12`, 7.33%.
In the case of `CN(C)Cc1cncc2c1CCN(Cc1cnn(C)c1)C2` it was 4.13%; in that of `Cc1nnsc1CN1C[C@H]2CC[C@@H](C1)N(Cc1ccccc1)C2`, 9.47%; in that of `CSc1ccccc1CN1C[C@@H]2CC[C@H]1CN(Cc1[nH]cnc1C)C2`, -8.96%.
In the case of `CC1(C)CC(n2cc3nc(N4CCOCC4)[nH]cc-3c2=O)CC(C)(C)N1` it was -19.9%.

(Values after ChEMBL document CHEMBL4513216, “Probing the Open Global Health Chemical Diversity Library for Multistage-Active Starting Points for Next-Generation Antimalarials” (ACS Infect Dis, 2020).)
